Assays:
Rattus norvegicus [1] = assay: Antiinflammatory activity against albino rat assessed as inhibition of carrageenan-induced paw edema at 0.28 mmol/kg, po administered 30 mins prior to carrageenan challenge measured after 4 hrs relative to control; format: functional
Summary of the method: (§1)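 Adult male albino rats (120–140 g), in groups of four, were fasted 24 h with water allowed. Compounds were given orally as a suspension in 0.5% w/v CMC in water, and controls received CMC alone. After 30 min, 0.1 mL of 1% carrageenan in saline was injected subplantar into the right hind paw and saline into the left. Paw thickness was measured by caliper. % inhibition = [(VR−VL)control − (VR−VL)treated]/(VR−VL)control; one-way ANOVA.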

Rattus norvegicus [2] = assay: Gastric toxicity in rat assessed as ulcer index at 0.28 mmol/kg, po; format: organism-based; conditions: in vivo
Rattus norvegicus [3] = assay: Antiinflammatory activity against albino rat assessed as inhibition of carrageenan-induced paw edema at 0.28 mmol/kg, po administered 30 mins prior to carrageenan challenge measured after 2 hrs relative to control; format: functional; summary of the method: as §1
Rattus norvegicus [4] = assay: Antiinflammatory activity against albino rat assessed as inhibition of carrageenan-induced paw edema at 0.28 mmol/kg, po administered 30 mins prior to carrageenan challenge measured after 3 hrs relative to indomethacin; format: functional; parameters: scale not given: the % may be the effect or the level left
Rattus norvegicus [5] = assay: Antiinflammatory activity against albino rat assessed as inhibition of carrageenan-induced paw edema at 0.28 mmol/kg, po administered 30 mins prior to carrageenan challenge measured after 1 hr relative to control; format: functional; summary of the method: as §1
Rattus norvegicus [6] = assay: Antiinflammatory activity against albino rat assessed as inhibition of carrageenan-induced paw edema at 0.28 mmol/kg, po administered 30 mins prior to carrageenan challenge measured after 3 hrs relative to control; format: functional; summary of the method: as §1
Rattus norvegicus [7] = assay: Antiinflammatory activity against albino rat assessed as inhibition of carrageenan-induced paw edema at 0.28 mmol/kg, po administered 30 mins prior to carrageenan challenge measured after 5 hrs relative to control; format: functional; summary of the method: as §1
[8] = target: T1, Prostaglandin G/H synthase 1 (Ovis aries, UniProt P05979); assay: Inhibition of ovine COX1 using ADHP as substrate after 20 mins by fluorescence assay
T1 sequence (P05979 whole entry): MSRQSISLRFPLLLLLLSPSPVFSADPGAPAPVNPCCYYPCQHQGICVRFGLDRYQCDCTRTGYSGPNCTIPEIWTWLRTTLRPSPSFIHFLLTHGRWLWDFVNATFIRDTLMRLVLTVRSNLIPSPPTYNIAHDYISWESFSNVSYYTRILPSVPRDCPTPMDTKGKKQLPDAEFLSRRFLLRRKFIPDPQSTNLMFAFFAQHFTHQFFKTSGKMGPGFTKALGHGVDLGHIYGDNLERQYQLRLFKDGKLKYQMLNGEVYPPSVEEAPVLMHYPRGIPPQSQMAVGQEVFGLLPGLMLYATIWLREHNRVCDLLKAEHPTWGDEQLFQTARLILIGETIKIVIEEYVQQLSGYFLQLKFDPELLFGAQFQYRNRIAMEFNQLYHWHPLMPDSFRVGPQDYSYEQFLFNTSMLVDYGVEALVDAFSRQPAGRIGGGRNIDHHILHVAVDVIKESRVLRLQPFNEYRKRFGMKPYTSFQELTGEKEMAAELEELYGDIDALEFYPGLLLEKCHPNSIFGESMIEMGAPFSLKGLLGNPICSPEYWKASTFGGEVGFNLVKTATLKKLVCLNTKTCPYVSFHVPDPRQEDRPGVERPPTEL
Summary of the method: (§2)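 Ovine COX-1 or human recombinant COX-2 was preincubated 20 min at room temperature with a range of compound concentrations in 100 mM Tris-HCl pH 8.0, heme and ADHP. Arachidonic acid was then added for 2 min at room temperature, and resorufin fluorescence was read. IC50 came from the dose-response curve (triplicate determinations). Selectivity index = COX-1 IC50/COX-2 IC50.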

[9] = target: T2, Prostaglandin G/H synthase 2 (Homo sapiens, UniProt P35354); assay: Inhibition of human recombinant COX2 using ADHP as substrate after 20 mins by fluorescence assay; summary of the method: as §2
T2 sequence (P35354 whole entry): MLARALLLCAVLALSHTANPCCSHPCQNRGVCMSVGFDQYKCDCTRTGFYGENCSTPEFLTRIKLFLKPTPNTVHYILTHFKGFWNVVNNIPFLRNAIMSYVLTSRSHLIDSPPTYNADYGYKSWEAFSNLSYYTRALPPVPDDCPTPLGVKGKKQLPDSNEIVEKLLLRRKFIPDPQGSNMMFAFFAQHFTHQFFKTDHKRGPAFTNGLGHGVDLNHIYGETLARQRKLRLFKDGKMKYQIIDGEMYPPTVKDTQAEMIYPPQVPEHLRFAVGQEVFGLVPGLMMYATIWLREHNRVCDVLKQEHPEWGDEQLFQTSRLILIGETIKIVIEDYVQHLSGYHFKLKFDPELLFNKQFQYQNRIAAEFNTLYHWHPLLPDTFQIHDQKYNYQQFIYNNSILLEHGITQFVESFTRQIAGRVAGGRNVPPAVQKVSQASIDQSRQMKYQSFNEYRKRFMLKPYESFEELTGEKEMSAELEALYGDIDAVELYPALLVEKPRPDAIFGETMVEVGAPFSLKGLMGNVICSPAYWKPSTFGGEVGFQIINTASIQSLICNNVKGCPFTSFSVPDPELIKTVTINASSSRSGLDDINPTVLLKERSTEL

Rattus norvegicus [10] = assay: Antiinflammatory activity against albino rat assessed as inhibition of carrageenan-induced paw edema at 0.28 mmol/kg, po administered 30 mins prior to carrageenan challenge measured after 3 hrs relative to celecoxib; format: functional; parameters: scale not given: the % may be the effect or the level left
[11] = Selectivity index, ratio of IC50 for ovine COX1 to IC50 for human recombinant COX2; summary of the method: as §2

| IC50 [8] [µM] | IC50 [9] [µM] | Ratio IC50 [11] | SMILES | inhibition in vivo at 280 µmol/kg (Rattus norvegicus [1]) [%] | UI (Rattus norvegicus [2]) | inhibition in vivo at 280 µmol/kg (Rattus norvegicus [3]) [%] | Activity (Rattus norvegicus [4]) [%] | inhibition in vivo at 280 µmol/kg (Rattus norvegicus [5]) [%] | inhibition in vivo at 280 µmol/kg (Rattus norvegicus [6]) [%] | inhibition in vivo at 280 µmol/kg (Rattus norvegicus [7]) [%] | Activity (Rattus norvegicus [10]) [%] |
| --- | --- | --- | --- | --- | --- | --- | --- | --- | --- | --- | --- |
| > 1000 | 0.89 | > 1120 | COc1ccc(NC(=O)c2nc(-c3ccccc3)n(-c3ccc(S(N)(=O)=O)cc3)n2)cc1 | 73 | 2.3 | 57 | 99 | 53 | 78 | 55 | 113 |
| > 1000 | 1.7 | > 588 | NS(=O)(=O)c1ccc(-n2nc(C(=O)NCc3ccccc3)nc2-c2ccccc2)cc1 | 36 | 3 | 47 | 73 | 42 | 58 | 29 | 84 |
| 798 | 0.38 | 2100 | NS(=O)(=O)c1ccc(-n2nc(C(=O)Nc3nc4ccccc4s3)nc2-c2ccccc2)cc1 | 44 | 1 | 32 | 68 | 20 | 54 | 38 | 78 |
| 346 | 1.3 | 266 | COc1ccc(NC(=O)c2nc(-c3ccccc3)n(-c3ccc(S(N)(=O)=O)cc3)n2)cc1OC | 63 | 0 | 52 | 91 | 22 | 72 | 60 | 104 |
| > 1000 | 0.47 | > 2130 | NS(=O)(=O)c1ccc(-n2nc(C(=O)Nc3ccc(Cl)cc3)nc2-c2ccccc2)cc1 | 53 | 0.5 | 62 | 85 | 36 | 67 | 44 | 97 |
| 516 | 1.9 | 271 | Cc1ccc(NC(=O)c2nc(-c3ccccc3)n(-c3ccc(S(N)(=O)=O)cc3)n2)cc1 | 71 | 1 | 47 | 96 | 40 | 76 | 65 | 110 |

The next lines start with the compound.

| SMILES | IC50 [8] [µM] | IC50 [9] [µM] | Ratio IC50 [11] | inhibition in vivo at 280 µmol/kg (Rattus norvegicus [1]) [%] | UI (Rattus norvegicus [2]) | inhibition in vivo at 280 µmol/kg (Rattus norvegicus [3]) [%] | Activity (Rattus norvegicus [4]) [%] | inhibition in vivo at 280 µmol/kg (Rattus norvegicus [5]) [%] | inhibition in vivo at 280 µmol/kg (Rattus norvegicus [6]) [%] | inhibition in vivo at 280 µmol/kg (Rattus norvegicus [7]) [%] | Activity (Rattus norvegicus [10]) [%] |
| --- | --- | --- | --- | --- | --- | --- | --- | --- | --- | --- | --- |
| COc1ccc2c(c1)c(CC(=O)O)c(C)n2C(=O)c1ccc(Cl)cc1 [INDOMETHACIN] |  |  |  | 81 | 39 | 66 | 100 | 54 | 79 | 84 |  |
| COC(=O)c1nc(-c2ccccc2)n(-c2ccc(S(N)(=O)=O)cc2)n1 |  |  |  | 61 | 3 | 48 | 87 | 38 | 69 | 46 | 100 |
| NS(=O)(=O)c1ccc(-n2nc(C(=O)NC3CCCCC3)nc2-c2ccccc2)cc1 | > 1000 | 0.66 | > 1520 | 53 | 0 | 43 | 82 | 20 | 65 | 42 | 94 |
| NC(=O)c1nc(-c2ccccc2)n(-c2ccc(S(N)(=O)=O)cc2)n1 |  |  |  | 49 | 2 | 48 | 66 | 43 | 52 | 42 | 75 |
| NNC(=O)c1nc(-c2ccccc2)n(-c2ccc(S(N)(=O)=O)cc2)n1 |  |  |  | 45 | 3 | 53 | 76 | 32 | 60 | 32 | 87 |
| CC(=O)c1ccc(NC(=O)c2nc(-c3ccccc3)n(-c3ccc(S(N)(=O)=O)cc3)n2)cc1 |  |  |  | 64 | 0.5 | 68 | 92 | 53 | 73 | 42 | 106 |
| CC(C)NC(=O)c1nc(-c2ccccc2)n(-c2ccc(S(N)(=O)=O)cc2)n1 | > 1000 | 16 | > 62.5 | 44 | 0 | 43 | 70 | 21 | 55 | 43 | 80 |
| Cc1ccc(-c2cc(C(F)(F)F)nn2-c2ccc(S(N)(=O)=O)cc2)cc1 [CELECOXIB] |  |  |  | 59 | 0.5 | 50 |  | 44 | 69 | 52 | 100 |
